Data reported in ChEMBL document CHEMBL1155541, “Discovery of 6-chloro-2-trifluoromethyl-7-aryl-7H-imidazo[1,2-a]imidazol-3-ylmethylamines, a novel class of corticotropin-releasing factor receptor type 1 (CRF1R) antagonists” (Bioorg Med Chem Lett, 2010).
Active and inactive are the calls of the source. How the calls were made is not given here.

Columns and labels:
[1] = biological target: T1, Corticotropin-releasing factor receptor 1 (Homo sapiens, UniProt P34998); assay: Displacement of [125I] Tyr-o-CRF from human […] expressed in human IMR-32 cells after 100 mins; assay type: cell-based
T1 sequence (P34998 whole entry): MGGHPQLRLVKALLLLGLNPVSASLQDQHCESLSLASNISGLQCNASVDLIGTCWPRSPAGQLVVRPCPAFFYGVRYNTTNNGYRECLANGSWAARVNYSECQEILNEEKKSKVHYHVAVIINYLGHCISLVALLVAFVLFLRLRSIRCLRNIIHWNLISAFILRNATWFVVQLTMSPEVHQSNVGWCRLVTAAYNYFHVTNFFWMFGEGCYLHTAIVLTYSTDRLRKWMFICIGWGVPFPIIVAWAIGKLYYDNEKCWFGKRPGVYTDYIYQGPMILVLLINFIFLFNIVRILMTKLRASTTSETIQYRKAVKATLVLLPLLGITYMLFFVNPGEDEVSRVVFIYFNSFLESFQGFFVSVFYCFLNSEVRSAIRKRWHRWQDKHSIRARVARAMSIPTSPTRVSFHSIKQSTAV
Outline: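 Membranes from transformed IMR-32 cells incubated with 100 pM [125I]Tyr-o-CRF and increasing test-compound concentrations, 100 min, 25 °C. Buffer: 50 mM Tris pH 7.2, 10 mM MgCl2, 0.5% BSA, 0.005% Triton X-100, aprotinin, leupeptin. Stopped with ice-cold 50 mM Tris pH 7.4, 0.2% BSA. Nonspecific binding defined with o-CRF. Values given as Ki.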

[2] = biological target: T2, Corticotropin-releasing factor receptor 1 (Homo sapiens) (UniProt P34998); assay: Antagonist activity at human CRF1 receptor expressed in human IMR-32 cells assessed as inhibition of CRF-stimulated cAMP production; assay type: functional, cell-based
T2 sequence (whole entry): T1 sequence (P34998 whole entry)

Structure (SMILES) | Ki [1] | Activity [2]
CCCN(Cc1c(C(F)(F)F)nc2n(-c3c(C)cc(C)cc3C)c(Cl)cn12)CC(F)(F)C(F)(F)F | 440 nM | Active
Cc1cc(C)c(-n2c(Cl)cn3c(CN(CCC4CC4)CCC(F)(F)F)c(C(F)(F)F)nc23)c(C)c1 | 110 nM | Active
CCCN(CC1CC1)C(=O)c1c(C)nc2n(-c3c(C)cc(C)cc3C)c(Cl)cn12 | 61 nM | Active
Cc1cc(C)c(-n2c(Cl)cn3c(CN4CCCC4c4ccccc4)c(C(F)(F)F)nc23)c(C)c1 (stereo not given) | > 7000 nM | Active
CCCN(CCOC)Cc1c(C(F)(F)F)nc2n(-c3c(C)cc(C)cc3C)c(Cl)cn12 | 32 nM | Active
Cc1cc(C)c(-n2c(Cl)cn3c(CN(C)CCc4ccncc4)c(C(F)(F)F)nc23)c(C)c1 | 7600 nM | Active
Cc1cc(C)c(-n2c(Cl)cn3c(CN4CCCC(C)C4)c(C(F)(F)F)nc23)c(C)c1 (stereo not given) | 5800 nM | Active
CCCN(CCC(F)(F)F)Cc1c(C(F)(F)F)nc2n(-c3c(C)cc(C)cc3C)c(Cl)cn12 | 12 nM | Active
Cc1cc(C)c(-n2c(Cl)cn3c(CN4CCOCC4)c(C(F)(F)F)nc23)c(C)c1 | 1700 nM | Active
CCCN(Cc1c(C(F)(F)F)nc2n(-c3c(C)cc(C)cc3C)c(Cl)cn12)CC(F)(F)F | 8.3 nM | Active
Cc1cc(C)c(-n2c(Cl)cn3c(CN(CCC(F)(F)F)Cc4cccc(F)c4)c(C(F)(F)F)nc23)c(C)c1 | 49 nM | Active
Cc1cc(C)c(-n2c(Cl)cn3c(CN(CC4CCC4)CC(F)(F)F)c(C(F)(F)F)nc23)c(C)c1 | 13 nM | Active
CCCN(Cc1c(C(F)(F)F)nc2n(-c3c(C)cc(C)cc3C)c(Cl)cn12)CC1CCC1 | 5.3 nM | Active
Cc1cc(C)c(-n2c(Cl)cn3c(CN4CCC(C)CC4)c(C(F)(F)F)nc23)c(C)c1 | 3200 nM | Active
Cc1cc(C)c(-n2c(Cl)cn3c(CN(C)CCc4cccnc4)c(C(F)(F)F)nc23)c(C)c1 | 1900 nM | Active
C=CCN(CC=C)Cc1c(C(F)(F)F)nc2n(-c3c(C)cc(C)cc3C)c(Cl)cn12 | 13 nM | Active
CCCN(Cc1c(C(F)(F)F)nc2n(-c3c(C)cc(C)cc3C)c(Cl)cn12)CC1CC1 | 9.1 nM | Active
Cc1cc(C)c(-n2c(Cl)cn3c(CN(CCC4CC4)CC(F)(F)F)c(C(F)(F)F)nc23)c(C)c1 | 6.3 nM | Active

Structure (SMILES) | Ki [1] | Activity [2]
Cc1cc(C)c(-n2c(Cl)cn3c(CN4CC=CCC4)c(C(F)(F)F)nc23)c(C)c1 | 760 nM | Active
CCCN(Cc1c(C(F)(F)F)nc2n(-c3c(C)cc(C)cc3C)ccn12)CC1CC1 | 470 nM | Active
Cc1cc(C)c(-n2c(Cl)cn3c(CN4CCCCC4)c(C(F)(F)F)nc23)c(C)c1 | 1200 nM | Active
Cc1cc(C)c(-n2c(Cl)cn3c(CN(CCC(F)(F)F)Cc4ccc(F)cc4)c(C(F)(F)F)nc23)c(C)c1 | 34 nM | Active
Cc1cc(C)c(-n2c(Cl)cn3c(CN(CCC(F)(F)F)CC4CC4)c(C(F)(F)F)nc23)c(C)c1 | 16 nM | Active
CCCN(CC1CC1)C(=O)c1c(C(F)(F)F)nc2n(-c3c(C)cc(C)cc3C)c(Cl)cn12 | 33 nM | Active
Cc1cc(C)c(-n2c(Cl)cn3c(CN(CCc4ccccc4)CCC(F)(F)F)c(C(F)(F)F)nc23)c(C)c1 | 1900 nM | Active
Cc1cc(C)c(-n2c(Cl)cn3c(CN(CCC(F)(F)F)Cc4ccc(Cl)cc4)c(C(F)(F)F)nc23)c(C)c1 | 12 nM | Active
CCCN(Cc1c(C(F)(F)F)nc2n(-c3c(C)cc(C)cc3Cl)c(Cl)cn12)CC1CC1 | 4.2 nM | Active
CCCN(CCC1CC1)Cc1c(C(F)(F)F)nc2n(-c3c(C)cc(C)cc3C)c(Cl)cn12 | 53 nM | Active
Cc1cc(C)c(-n2c(Cl)cn3c(CN4CCC(c5ccccc5)C4)c(C(F)(F)F)nc23)c(C)c1 (stereo not given) | 610 nM | Active
Cc1cc(C)c(-n2c(Cl)cn3c(CN4CCCCC4C)c(C(F)(F)F)nc23)c(C)c1 (stereo not given) | 1600 nM | Active
CCCN(Cc1c(C(F)(F)F)nc2n(-c3ccc(C)cc3OC)c(Cl)cn12)CC1CC1 | 13 nM | Active
Cc1cc(C)c(-n2c(Cl)cn3c(CN4CCSCC4)c(C(F)(F)F)nc23)c(C)c1 | 920 nM | Active
Cc1cc(C)c(-n2c(Cl)cn3c(CN(CC4CC4)CC(F)(F)F)c(C(F)(F)F)nc23)c(C)c1 | 5.2 nM | Active
Cc1cc(C)c(-n2c(Cl)cn3c(CN4CCCC4Cc4ccccc4)c(C(F)(F)F)nc23)c(C)c1 (stereo not given) | 190 nM | Active
Cc1cc(C)c(-n2c(Cl)cn3c(CN(Cc4ccc(F)cc4)CC(F)(F)F)c(C(F)(F)F)nc23)c(C)c1 | 160 nM | Active

Results, then the molecule that gave them:

Ki [1] | Activity [2] | Structure (SMILES)
6 nM | Active | CCN(CCc1ccccc1)Cc1c(C(F)(F)F)nc2n(-c3c(C)cc(C)cc3C)c(Cl)cn12
28 nM | Active | CCCN(Cc1ccc(Cl)cc1)Cc1c(C(F)(F)F)nc2n(-c3c(C)cc(C)cc3C)c(Cl)cn12
21 nM | Active | CCCN(CCc1ccccc1)Cc1c(C(F)(F)F)nc2n(-c3c(C)cc(C)cc3C)c(Cl)cn12
350 nM | Active | Cc1cc(C)c(-n2c(Cl)cn3c(CN(CCc4ccccc4)CC(F)(F)F)c(C(F)(F)F)nc23)c(C)c1
69 nM | Active | CCCN(CCC)Cc1c(C(F)(F)F)nc2n(-c3c(C)cc(C)cc3C)c(Cl)cn12
78 nM | Active | CCCCN(CC)Cc1c(C(F)(F)F)nc2n(-c3c(C)cc(C)cc3C)c(Cl)cn12
9 nM | Active | CCN(Cc1c(C(F)(F)F)nc2n(-c3c(C)cc(C)cc3C)c(Cl)cn12)CC1CC1
170 nM | Active | CCCN(Cc1ccccc1)Cc1c(C(F)(F)F)nc2n(-c3c(C)cc(C)cc3C)c(Cl)cn12
350 nM | Active | CCCN(Cc1ccc(F)cc1)Cc1c(C(F)(F)F)nc2n(-c3c(C)cc(C)cc3C)c(Cl)cn12
260 nM | Active | CCCN(Cc1cccc(F)c1)Cc1c(C(F)(F)F)nc2n(-c3c(C)cc(C)cc3C)c(Cl)cn12
580 nM | Active | CCN(Cc1ccc(Cl)c(Cl)c1)Cc1c(C(F)(F)F)nc2n(-c3c(C)cc(C)cc3C)c(Cl)cn12
150 nM | Active | Cc1cc(C)c(-n2c(Cl)cn3c(CN(C)CCc4ccccc4)c(C(F)(F)F)nc23)c(C)c1
4800 nM | Active | CCN(Cc1ccccc1C)Cc1c(C(F)(F)F)nc2n(-c3c(C)cc(C)cc3C)c(Cl)cn12
4300 nM | Active | Cc1cc(C)c(-n2c(Cl)cn3c(CN(C)CCc4ccccn4)c(C(F)(F)F)nc23)c(C)c1
4.5 nM | Active | C=CCN(CCC)Cc1c(C(F)(F)F)nc2n(-c3c(C)cc(C)cc3C)c(Cl)cn12
13 nM | Active | CCN(CCC1CC1)Cc1c(C(F)(F)F)nc2n(-c3c(C)cc(C)cc3C)c(Cl)cn12
310 nM | Active | CCCCN(C)Cc1c(C(F)(F)F)nc2n(-c3c(C)cc(C)cc3C)c(Cl)cn12
160 nM | Active | Cc1cc(C)c(-n2c(Cl)cn3c(CN(C)Cc4ccccc4)c(C(F)(F)F)nc23)c(C)c1
180 nM | Active | Cc1cc(C)c(-n2c(Cl)cn3c(CN(C)Cc4ccco4)c(C(F)(F)F)nc23)c(C)c1
43 nM | Active | Cc1cc(C)c(-n2c(Cl)cn3c(CN(CCC(F)(F)F)Cc4ccccc4)c(C(F)(F)F)nc23)c(C)c1
130 nM | Active | CCCCN(Cc1ccccc1)Cc1c(C(F)(F)F)nc2n(-c3c(C)cc(C)cc3C)c(Cl)cn12
16 nM | Active | CCN(Cc1c(C(F)(F)F)nc2n(-c3c(C)cc(C)cc3C)c(Cl)cn12)CC1CCC1
67 nM | Active | C=C(C)CN(CC)Cc1c(C(F)(F)F)nc2n(-c3c(C)cc(C)cc3C)c(Cl)cn12
350 nM | Active | CCN(Cc1ccccc1)Cc1c(C(F)(F)F)nc2n(-c3c(C)cc(C)cc3C)c(Cl)cn12
150 nM | Active | CCCN(Cc1ccc([N+](=O)[O-])cc1)Cc1c(C(F)(F)F)nc2n(-c3c(C)cc(C)cc3C)c(Cl)cn12
